This passage reports Inhibition results from BindingDB's records for doi:10.1016/j.ejmech.2014.12.041 (Jagiellonian University Medical College, 2015).

A word on the Inhibition: it is the percentage by which the read-out fell short of the control.

SMILES strings stand for the structures.

The target in assay [1] is 5-hydroxytryptamine receptor 7 (Homo sapiens, UniProt P34969). The experiment in a line: Antagonist activity at human 5HT7 receptor expressed in HEK293 cells assessed as inhibition of serotonin-induced cAMP concentration at 10^-6 M by adenylate cyclase activity based HTRF assay relative to control. For orientation: In TR-FRET formats the signal depends on donor and acceptor labels being close together.

Assay [2] concerns the target T1, 5-hydroxytryptamine receptor 1A (Homo sapiens, UniProt P08908).
T1 sequence (P08908 whole entry): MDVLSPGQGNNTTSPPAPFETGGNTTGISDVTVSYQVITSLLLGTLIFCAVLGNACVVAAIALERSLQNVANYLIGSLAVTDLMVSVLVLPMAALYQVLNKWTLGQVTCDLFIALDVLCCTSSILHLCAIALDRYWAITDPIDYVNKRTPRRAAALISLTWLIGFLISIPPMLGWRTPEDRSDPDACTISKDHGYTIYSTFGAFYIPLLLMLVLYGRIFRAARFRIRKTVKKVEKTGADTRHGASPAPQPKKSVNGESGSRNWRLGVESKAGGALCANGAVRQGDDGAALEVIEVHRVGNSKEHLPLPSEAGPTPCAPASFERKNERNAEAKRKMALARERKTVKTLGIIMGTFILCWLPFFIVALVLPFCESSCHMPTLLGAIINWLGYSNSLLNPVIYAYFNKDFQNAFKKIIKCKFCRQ
The experiment in a line: Antagonist activity at human 5HT1A receptor expressed in HEK293 cells assessed as inhibition of serotonin-induced cAMP concentration at 10^-6 M by adenylate cyclase activity based HTRF assay relative to control. The method, boiled down:
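Human 5-HT1A in HEK-293 cells and human 5-HT7 in CHO cells, per the text. Compounds were tested at a single 10^-6 M concentration, in duplicate. Read-out was % inhibition of the control agonist cAMP response, measured by HTRF against the maximal effect of 300 nM serotonin. Reference antagonists were methiothepin (5-HT7) and WAY-100635 (5-HT1A).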

Sequence of 5-hydroxytryptamine receptor 7 (P34969 whole entry): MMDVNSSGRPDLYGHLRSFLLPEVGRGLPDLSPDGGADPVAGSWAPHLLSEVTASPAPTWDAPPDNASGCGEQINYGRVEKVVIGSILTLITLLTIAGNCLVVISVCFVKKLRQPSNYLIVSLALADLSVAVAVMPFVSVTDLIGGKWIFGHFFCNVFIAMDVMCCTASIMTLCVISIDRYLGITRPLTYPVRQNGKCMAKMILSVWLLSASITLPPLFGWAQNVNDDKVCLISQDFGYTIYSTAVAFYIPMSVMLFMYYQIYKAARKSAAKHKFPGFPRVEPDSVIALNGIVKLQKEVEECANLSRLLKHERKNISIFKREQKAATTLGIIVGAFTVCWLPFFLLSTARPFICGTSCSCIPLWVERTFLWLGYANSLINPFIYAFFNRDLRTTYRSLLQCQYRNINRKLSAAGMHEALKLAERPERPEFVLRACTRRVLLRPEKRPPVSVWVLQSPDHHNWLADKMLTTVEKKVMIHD

With `O=C([C@@H]1CCCN1C(=O)CCCCN1CCN(c2ccccc2-c2ccccc2)CC1)N1CCCCC1`, the Inhibition in assay [1] was found to be 91%. On to `CC(C)c1ccccc1N1CCN(CCCCCCC(=O)N2CCC[C@H]2C(=O)N2CCCCC2)CC1`, for which the Inhibition in assay [2] came to 100%. Still for that read-out and setting: as for `CSc1ccccc1N1CCN(CCCCCC(=O)N2Cc3ccccc3C[C@H]2C(N)=O)CC1`, the figure is 98%. Regarding `NC(=O)[C@@H]1Cc2ccccc2CN1C(=O)CCCCN1CCN(c2ccccc2-c2ccccc2)CC1`, the Inhibition in assay [1] was found to be 94%.
